Assay results: ChEMBL document CHEMBL4513216, “Probing the Open Global Health Chemical Diversity Library for Multistage-Active Starting Points for Next-Generation Antimalarials” (ACS Infect Dis, 2020)

Assay: Toxicity liver stage against HepG2, at 10uM
Type: cell-based
Parameters: test concentration 10 uM, cell line HepG2-A16-CD81EGFP
Conditions: human, HepG2-A16-CD81EGFP cells; read-out: INHIBITION
Method in brief: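 Uninfected HepG2-A16-CD81EGFP cells, 3 × 10^3 per well, 1536-well, plated on prespotted compound at 10 μM final, parasite-free screening media added to match infected plates; puromycin 10 μM positive, DMSO 0.5% negative; run in parallel with 48 h PbLuc assay at 37 °C, 5% CO2; viability by CellTiter-Glo luminescence, normalized to controls.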

| Structure (SMILES) | cytotoxicity at 10 µM [%] |
| --- | --- |
| CC(=O)NCCC(=O)NCc1cccnc1-n1cnc2ccccc21 | -14.2 |
| CC(C)NC(=O)C[C@@H]1CCNC[C@@H]1Cc1cc(-c2ccccc2)on1 | -0.626 |
| CC(C)(C)CN1CC(COc2ccccc2)Oc2ccncc2S1(=O)=O (stereo unspecified) | -65.3 |
| CC(C)n1ncc2c1NC(=O)CC21C(=O)Nc2c(Br)cc(Cl)cc21 (stereo unspecified) | 5.99 |
| O=C(CCNC(=O)c1cnccn1)Nc1ncc[nH]1 | -44.7 |
| O=C1CSC(c2ccc(O)cc2)c2c(n(C3CCOCC3)[nH]c2=O)N1 (stereo unspecified) | 2.84 |
| O=S(=O)(NCC(c1ccsc1)N1CCCCCC1)c1cccs1 (stereo unspecified) | 2 |
| CCOCC(=O)NCC1CCN(Cc2ccsc2)CC1 | 11.1 |
| O=c1ccc(-n2ccnc2)nn1CCNS(=O)(=O)c1ccc(Br)cc1 | -7.21 |
| CSc1ccccc1NC(=O)C1CSc2ncc(C)c(=O)n2C1 (stereo unspecified) | -1.31 |
| CC(=O)N1CCC2(CC1)C(=O)N(c1ccc(C)nc1)CCN2CC(C)C | 22.2 |
| Cc1ccc(N2CCC3(CCN(Cc4csc(C)n4)CC3)CC2)nn1 | 9.43 |
| O=C(C1CC=CC1)N1CCC2(CCN(Cc3cccc(F)c3)CC2)C1 | -4.48 |
| O=C(C1CC1)N1CCC2(COCc3cnc(N4CCOCC4)nc32)C1 (stereo unspecified) | 5.31 |
| Cc1ccc(C(=O)Oc2cc(=O)n3cccc(C)c3n2)cc1 | 5.62 |
| Cc1cc(NC(=O)CCn2nc(C)c3ccccc32)n(C(C)C)n1 | 4.95 |
| CC(=O)Nc1ccc(CCC2(NC(=O)C3CC3)CCCCC2)cn1 | 13.4 |
| Cc1nc2c(c(NCCCN3CCOCC3)n1)CCN(C)C2 | 8.12 |
| CCN1CCCC(O)(c2nc(C)c(CCOc3ccc(F)cc3)s2)CC1 (stereo unspecified) | -22.4 |
| Cc1cccc(CN2CCOC(C)(C(=O)N3CCOCC3)C2)n1 (stereo unspecified) | -9.19 |
| COCCN(C(=O)c1ccccn1)c1nc2c(s1)CCc1c-2cnn1C | -13.8 |
| Cc1cc(-c2ccccc2C(=O)O)nc(C2CCCCN2C)n1 (stereo unspecified) | -0.168 |
| O=C(O)C1(Cc2cccc(-c3ccc(F)c(F)c3)c2)CCOCC1 | -2.5 |

| Structure (SMILES) | cytotoxicity at 10 µM [%] |
| --- | --- |
| CC(C)NC(=O)N1CCC(c2nnc3n2CCNC3)CC1 | 10.4 |
| CCc1nnsc1C(=O)NCc1nnc2n1CCC2 | 0.371 |
| COc1ccc(C(=O)N2CCOc3ccncc32)cc1 | 12.8 |
| CCN(CC)c1ncc(Cl)c(C(=O)NC2CCC(O)CC2)n1 (stereo unspecified) | -43.5 |
| COc1ccc2c(c1)CC(NCc1cccc(NC(C)=O)c1)CC2 (stereo unspecified) | -39.2 |
| COCCn1nc(C(=O)N2CCN(C)CC2C)ccc1=O (stereo unspecified) | -0.451 |
| O=c1oc(-c2ccc(F)cc2)nn1CC1CCCCO1 (stereo unspecified) | 2.35 |
| O=C(NCC1(O)CCC1)c1c(O)cc(F)cc1F | 6.22 |
| CCCN(Cc1ccccc1O)C(=O)Nc1cnn(CCOC)c1 | 23.8 |
| COc1ccc(C2CCN(S(=O)(=O)CCCC#N)CC2)cc1 | 7.13 |
| CC(Oc1cccc(Cl)c1)C(=O)Nc1cnn(CCN(C)C)c1 (stereo unspecified) | -12.5 |
| CC(C)c1csc(C2CCCN(C(=O)c3ccc[nH]3)C2)n1 (stereo unspecified) | -48.6 |
| Cc1cnn(C2CN(CCOc3ccccc3C#N)C2)c1 | -8.88 |
| O=C(C1CCCCN1Cc1nccn1CC(F)(F)F)N1CCCC1 (stereo unspecified) | 14.2 |
| Cn1c(=O)[nH]c2cc(C(=O)OCCCn3ccccc3=O)ccc21 | 1.34 |
| CCC(CC)C(=O)NCC1(NC(C)c2ccccc2)CCOCC1 (stereo unspecified) | 14.7 |
| Cc1cnc(CN(C)Cc2cc3c(cc2OC(F)F)OCO3)o1 | -8.78 |
| Cc1cnc(CN(C)C2CCN(Cc3ccc(Cl)s3)C2)o1 (stereo unspecified) | 5.33 |
| O=c1oc(-c2cccs2)nn1CC(O)c1ccc2c(c1)CCC2 (stereo unspecified) | 5.33 |
| COCCN1CCCC1c1cccc2c1OCCO2 (stereo unspecified) | -9.54 |
| Fc1ccc(OCC2CCCO2)c(NCc2cn3cccnc3n2)c1 (stereo unspecified) | -6.31 |
| COCCN(Cc1cccnc1)S(=O)(=O)c1cc(C)ccc1F | 10.3 |
| COc1cccc2c1OCC(NC(=O)NCCc1ccccn1)C2 (stereo unspecified) | 5.69 |

| Structure (SMILES) | cytotoxicity at 10 µM [%] |
| --- | --- |
| CCN(CC)C(=O)CN(C)C(=O)c1ccc(-c2ccsc2)nc1C | 18.1 |
| CCCc1nnc(NC(=O)N2CCCC2c2ccncc2)s1 (stereo unspecified) | 5.36 |
| COC(=O)C(C)N1CCCc2cc(OC)ccc2C1 (stereo unspecified) | 11 |
| CN(Cc1ccco1)C(=O)Nc1ccc(=O)n(C)c1 | -43.1 |
| CC(NC(=O)N(C)Cc1ccncc1)c1cn(-c2ccccc2)nn1 (stereo unspecified) | -47.7 |
| CC(C)Cc1nc(CN(C)CCOc2ccc(F)cc2)no1 | -4.68 |
| Cn1cnnc1C1CCCN(C(=O)c2cc(-c3ccccc3)on2)C1 (stereo unspecified) | 7.36 |
| CC(NC(=O)Cc1cccs1)(C(N)=O)c1cccc(Cl)c1 (stereo unspecified) | 11.3 |
| Cc1cc(CS(=O)(=O)C(C)C(=O)N(C)c2ccccc2)on1 (stereo unspecified) | 2.74 |
| CN(CC1CCN(CCO)CC1)CC(O)c1ccc(F)cc1F (stereo unspecified) | -59.3 |
| Cc1ccc2c(c1)OC(C)CN2C(=O)Cc1ccc(C)nc1 (stereo unspecified) | -44.2 |
| CN1Cc2ccccc2CC2(CCN(C(=O)[C@H]3CCCO3)CC2)C1=O | -113 |
| CC(=O)N1CCC(c2nnc3ccc(C(=O)NCCN(C)C)cn23)C1 (stereo unspecified) | -104 |
| O=C(COc1ccc(F)cc1)N1CCO[C@H]2[C@@H](OCC3CC3)CC[C@@H]21 | -101 |
| Cc1noc([C@H]2C[C@H]3CN(C(=O)C4CCOCC4)CC[C@@H]3O2)n1 | -72.6 |
| COc1cccc([C@H]2CN(C(=O)c3scc4c3CCCC4)C[C@@H]2N)c1 | -3.45 |
| CN(C)Cc1csc(-c2nccn2CCc2cccnc2)c1 | -51.2 |
| CCc1ncc(C(=O)N(C)CCc2nc3cc(OC)ccc3[nH]2)cn1 | -47.4 |
| COC(=O)NCC(=O)N1CCCn2nc(CN3CC[C@H](F)C3)cc2C1 | 13 |
| CNc1ccnc(N2CC[C@@](O)(C3CCOCC3)[C@H](C)C2)n1 | 8.64 |
| Cc1ccc(N2CCN(c3ccccc3C)CC2C)nn1 (stereo unspecified) | 13.2 |
| O[C@@H]1CN(c2cnc3ccccc3n2)CC[C@H]1c1ccc2c(c1)OCO2 | 22.4 |
| NCc1cc(NCC(c2ccccn2)N2CCOCC2)ncn1 (stereo unspecified) | -47.5 |

| Structure (SMILES) | cytotoxicity at 10 µM [%] |
| --- | --- |
| Cc1ccc(-n2cccn2)cc1S(=O)(=O)N1C[C@H](C2CC2)[C@@H](N)C1 | 0.479 |
| Cc1nn(CC(=O)NCc2cc3n(n2)CCCN(CC(C)C)C3)cc1Cl | 1.95 |
| CN1CC2(CCCN(c3cc(N4CCCCC4)ncn3)C2)OC1=O (stereo unspecified) | -39.7 |
| CCc1nnc(CN(C)c2nccc(CCC(F)(F)F)n2)o1 | 7.4 |
| CCCc1nnc2sc(CC3CN(Cc4ccccc4)CCO3)nn12 (stereo unspecified) | 5.3 |
| CCC(CNc1ncnc2oc(C)nc12)Cc1ccccc1 (stereo unspecified) | 1.23 |
| CCNCCOc1ccc(-c2cc(N)nc3[nH]ccc23)cc1 | 24.3 |
| N[C@@H]1CC[C@H](C(=O)NCCn2cc(Cl)cn2)C1 | -36.4 |
| CCSCCn1cc(-c2ncc[nH]2)nn1 | -41.4 |
| OC1(CN2CCCCC2)CCN(c2ccc(C(F)(F)F)cn2)C1 (stereo unspecified) | -11 |
| O=C(C1CCCO1)N1CCc2onc(-c3ccc(Cl)cc3)c2C1 (stereo unspecified) | -65.8 |
| CC(C)Cc1cc(C(=O)NC(C)(C)CN2CCCCCC2)on1 | -4.75 |
| Cc1nn(C)cc1-c1ccnc(NCCN)n1 | -0.571 |
| CN(C)CCCN(C)c1nccc(N2CCN[C@H]3CS(=O)(=O)C[C@H]32)n1 | -0.0813 |
| CCCS(=O)(=O)N1CCN(c2ccnc(N3CCCCC3)n2)CC1 | 0.805 |
| CNC(=O)Cn1c(-c2ccco2)nn(-c2ccccc2OC)c1=O | 2.51 |
| CC(=O)NCC1CCN(c2cc(C(C)C)nc3ccnn23)CC1 | 6.64 |
| CCn1ccnc1C1CCN(Cc2cccc(Cl)c2)CC1 | -9.45 |
| O=C(Cc1ccc(O)c(Cl)c1)N1CCCCC1CCn1cccn1 (stereo unspecified) | -13.6 |
| CN1CCCC[C@@H]2[C@H]1[C@@H](c1ccccc1)CCN2C(=O)c1ccccc1 | -4.3 |
| O=C(Cc1ccsc1)N1CCCC(c2n[nH]c3nccnc23)C1 (stereo unspecified) | 1.98 |
| COc1c(CNC2CCc3cc(Cl)ccc32)c(C)nn1C (stereo unspecified) | 5.64 |
| CCCc1nc(CNCC2CCCN2c2cccnn2)no1 (stereo unspecified) | -9.52 |

| Structure (SMILES) | cytotoxicity at 10 µM [%] |
| --- | --- |
| CS(=O)(=O)NC1CCN(C(=O)NCc2cccnc2)CC1 | 0.796 |
| COc1ccccc1N1CCC(CNCc2cccc(OC)c2OC)C1 (stereo unspecified) | 0.445 |
| CC(C)(C)c1nnc(CN2CCOC(Cn3cccn3)C2)o1 (stereo unspecified) | -10.2 |
| CCN(CCNC(=O)c1ccccc1OCCOC)C1CC1 | 11.7 |
| COc1cc(CNCc2ccc(NC(=O)NC(C)C)cc2)cc(OC)c1 | 0.347 |
| CC(C)c1nc(CC(=O)Nc2nc(CN3CCCCCC3)cs2)cs1 | 6.02 |
| CCN1CCC2(CC1)OCCN2C(=O)c1cc(Cl)c(OC)c(Cl)c1 | 9.31 |
| Cc1ncc(CNCCO)c2cc(C(=O)c3ccc(Br)cc3)oc12 | 15.2 |
| CN1C(=O)CCC12CCCN(Cc1nccs1)C2 (stereo unspecified) | -68.8 |
| CCOc1ccc(CNCC(O)c2ccccc2)cc1Cl (stereo unspecified) | -3.4 |
| CC1CCN(C(=O)[C@@H]2C[C@H]3OCC[C@H]3N(Cc3ccoc3)C2)CC1 | -72.5 |
| Cc1cccc(N2CCOCC3(C2)CN(c2ccccc2)C(=O)CO3)n1 (stereo unspecified) | -4.53 |
| COCc1nn(C(C)C)c2c1CCN(Cc1ccc(C)o1)C2 | 2.32 |
| O=C(CSc1nnc(N2CCNCC2)s1)Nc1ccccc1 | 2.84 |
| CNC(=O)COC1COC2(CCN(Cc3ccncc3F)CC2)C1 (stereo unspecified) | 7.37 |
| Cc1cccc(CN2CCC3(CCN(c4cccnc4)C3=O)C2)n1 (stereo unspecified) | -1.63 |
| CN(Cc1cn2c(n1)CN(Cc1ccc(F)cc1)CC2)Cc1ccco1 | -77 |
| Fc1cnc(N2C[C@H]3CN(Cc4cccc(F)c4)C[C@H]3C2)nc1 | 10.4 |
| CCn1ncc2c1CN(CCc1cccc(Cl)c1)CC2COC (stereo unspecified) | -98.4 |
